From ChEMBL document CHEMBL1821634, “Design and synthesis of (+)-discodermolide-paclitaxel hybrids leading to enhanced biological activity” (J Med Chem, 2011) come the findings set out here.

Active and inactive are the calls of the source. No cut-off for these calls is given here.

Experiment [1] concerns A549. In words: Antiproliferative activity against human A549 cells after 72 hrs by SRB method. In kind it is functional, cell-based. Particulars: A549, 72 h. The essentials: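 Cells kept in RPMI with 10% FBS; 800 A549 cells seeded per well, drugs added at increasing concentrations 18 h after plating. Incubated 72 h at 37 °C, then fixed and stained with SRB. IC50 taken as concentration inhibiting growth by 50%.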
In general terms: The SRB assay estimates cell density from bound dye.

The species entered for experiment [2] is Bos taurus. Kind of experiment: Induction of bovine brain tubulin polymerization at 3 uM after 30 mins by SDS-PAGE. Summed up: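 Tubulin (2.5 μM) in 0.1 M MES, 1 mM EGTA, 1 mM MgCl₂ with 2 mM GTP, incubated with drug at 3 μM for 30 min at 37 °C. Polymer pelleted at 120000g, 37 °C, 1 h. Pellet dissolved in SDS sample buffer and analysed by SDS-PAGE.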
Experiment [3] deals with MCF7. Kind of experiment: Antiproliferative activity against human MCF7 cells after 96 hrs by SRB method. In kind it is functional, cell-based. Particulars: MCF7, 96 h. The essentials: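 MCF-7 cells grown in RPMI plus 10% fetal bovine serum, seeded at 2000 per well. Increasing drug concentrations added 18 h post-plating. Incubation for 96 h at 37 °C, with the later fixation allowing for growth rate, then SRB staining. IC50 is the concentration giving 50% growth inhibition.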

Usually IC50 stands for the concentration that gives 50% inhibition. Lower therefore signals greater potency in that assay. In the case of `C=C/C=C\[C@H](C)[C@H](OC(=O)NCCCCNC(=O)c1ccc(N=[N+]=[N-])cc1)[C@@H](C)[C@H](O)[C@@H](C)C/C(C)=C\[C@H](C)[C@@H](O)[C@@H](C)/C=C\[C@@H](O)C[C@@H]1OC(=O)[C@H](C)[C@@H](O)[C@H]1C`, the IC50 came out at 3.76 nM in experiment [1] and 2.71 nM in experiment [3]. In experiment [2], the outcome was Active.
Taken in the same sequence, the figures for `C=C/C=C\[C@H](C)[C@H](OC(=O)NCCCNC(=O)c1ccc(N=[N+]=[N-])cc1)[C@@H](C)[C@H](O)[C@@H](C)C/C(C)=C\[C@H](C)[C@@H](O)[C@@H](C)/C=C\[C@@H](O)C[C@@H]1OC(=O)[C@H](C)[C@@H](O)[C@H]1C` were 1.21 nM, 1.9 nM and “Active”.
Turning to `C=C/C=C\[C@H](C)[C@H](OC(=O)NCCCNC(=O)c1cccc(N=[N+]=[N-])c1)[C@@H](C)[C@H](O)[C@@H](C)C/C(C)=C\[C@H](C)[C@@H](O)[C@@H](C)/C=C\[C@@H](O)C[C@@H]1OC(=O)[C@H](C)[C@@H](O)[C@H]1C`, the IC50 in experiment [1] stood at 1.05 nM; in experiment [3] it was 1.66 nM. Further, the outcome in experiment [2] was Active.
On to `C=C/C=C\[C@H](C)[C@H](OC(=O)NCCCNC(=O)c1ccc(C2(C(F)(F)F)N=N2)cc1)[C@@H](C)[C@H](O)[C@@H](C)C/C(C)=C\[C@H](C)[C@@H](O)[C@@H](C)/C=C\[C@@H](O)C[C@@H]1OC(=O)[C@H](C)[C@@H](O)[C@H]1C`, for which the IC50 was found to be 2.64 nM in experiment [1] and 1.92 nM in experiment [3]. Also, the outcome in experiment [2] was Active.
In the case of `CC(=O)O[C@H]1C(=O)[C@@]2(C)[C@H]([C@H](OC(=O)c3ccccc3)[C@]3(O)C[C@H](OC(=O)[C@H](O)[C@@H](NC(=O)c4ccccc4)c4ccccc4)C(C)=C1C3(C)C)[C@]1(OC(C)=O)CO[C@@H]1C[C@@H]2O` [PACLITAXEL], the IC50 worked out at 3.14 nM in experiment [1] and 0.91 nM in experiment [3].
With `C=C/C=C\[C@H](C)[C@H](OC(N)=O)[C@@H](C)[C@H](O)[C@@H](C)C/C(C)=C\[C@H](C)[C@@H](O)[C@@H](C)/C=C\[C@@H](O)C[C@@H]1OC(=O)[C@H](C)[C@@H](O)[C@H]1C` [DISERMOLIDE], the results for the IC50 in experiment [1] and in experiment [3] were 9.34 nM and 7.98 nM, respectively. For the same compound, the outcome in experiment [2] was Active.
With `C=C/C=C\[C@H](C)[C@H](OC(=O)NCCNC(=O)c1ccc(N=[N+]=[N-])cc1)[C@@H](C)[C@H](O)[C@@H](C)C/C(C)=C\[C@H](C)[C@@H](O)[C@@H](C)/C=C\[C@@H](O)C[C@@H]1OC(=O)[C@H](C)[C@@H](O)[C@H]1C`, the IC50 in experiment [1] is 5.61 nM; in experiment [3] it was 3.64 nM. Besides, in experiment [2], the outcome was Active.
